Measured values reported in ChEMBL document CHEMBL1811823, “Quinazolinone linked pyrrolo[2,1-c][1,4]benzodiazepine (PBD) conjugates: Design, synthesis and biological evaluation as potential anticancer agents” (2010).
Active and inactive are the calls of the source. The rule behind the calls is not given here.

Key:
HL-60 = assay: Growth inhibition of human HL-60(TB) cells by NCI anti-cancer screening method; type: functional
Summary of the method: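 Cells grown in RPMI 1640 with 10% FBS and 2 mM L-glutamine were plated at a density set by doubling time. They were held 24 h at 37 °C in 5% CO2 before drug was added, then exposed continuously for 48 h. Cells were fixed with cold TCA (10% final) for 60 min at 4 °C and stained with 0.4% SRB. Bound dye was eluted in 10 mM Tris base and read at 540 nm. Percent growth was taken versus control wells.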

SNB-19 = assay: Growth inhibition of human SNB19 cells by NCI anti-cancer screening method; type: functional
TK-10 = assay: Growth inhibition of human TK10 cells by NCI anti-cancer screening method; type: functional
BT-549 = assay: Growth inhibition of human BT549 cells by NCI anti-cancer screening method; type: functional
CCRF-CEM = assay: Growth inhibition of human CCRF-CEM cells by NCI anti-cancer screening method; type: functional
KM12 = assay: Growth inhibition of human KM12 cells by NCI anti-cancer screening method; type: functional
Malme-3M = assay: Growth inhibition of human MALME-3M cells by NCI anti-cancer screening method; type: functional
EKVX = assay: Growth inhibition of human EKVX cells by NCI anti-cancer screening method; type: functional
CAKI-1 = assay: Growth inhibition of human Caki1 cells by NCI anti-cancer screening method; type: functional
A498 = assay: Growth inhibition of human A498 cells by NCI anti-cancer screening method; type: functional
Nucleic Acid = assay: Binding affinity to calf thymus DNA assessed as change in melting temperature at 20 uM at pH 7 incubated for 18 hrs at 37 degC by thermal denaturation assay; type: nucleic-acid assay; settings: Bos taurus
Summary of the method: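 CT-DNA (100 µM in phosphate) with 20 µM ligand, 1:5 [PBD]/[DNA], in 10 mM sodium phosphate/1 mM Na2EDTA buffer pH 7.00. Ligand added from methanol solution; incubated at 37 °C for 0 or 18 h. A260 monitored while heating 1 °C/min over 40–90 °C. Tm taken from d(A260)/dT maxima; ΔTm = Tm(DNA+PBD) − Tm(DNA alone). Values are means of at least three determinations, corrected for methanol cosolvent.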

U-251 = assay: Growth inhibition of human U251 cells by NCI anti-cancer screening method; type: functional
OVCAR-8 = assay: Growth inhibition of human OVCAR8 cells by NCI anti-cancer screening method; type: functional
DU-145 = assay: Growth inhibition of human DU145 cells by NCI anti-cancer screening method; type: functional
A-375 [1] = assay: Inhibition of NF-kappaB signaling in human A375 cells at 4 uM after 24 hrs by Western blot; type: cell-based
Summary of the method: (§1)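 A375 cells (DMEM, 10% FCS, 37 °C, 5% CO2) were treated at 4 µM for 24 h. Lysates were loaded at 30 µg protein/lane on 12% SDS-PAGE and transferred to PVDF. Membranes were blocked 2 h in TBST, incubated with primary antibody overnight at 4 °C (p53 1:100, p27 1:500, NF-κB p65 1:500), then HRP secondary 1 h, with chemiluminescent detection. β-actin was the loading control; untreated and DMSO controls were run.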

HCC 2998 = assay: Growth inhibition of human HCC2998 cells by NCI anti-cancer screening method; type: functional
PC-3 = assay: Growth inhibition of human PC3 cells by NCI anti-cancer screening method; type: functional
NCI [2] = assay: Growth inhibition of human […] cells by NCI anti-cancer screening method; type: functional
HOP-92 = assay: Growth inhibition of human HOP92 cells by NCI anti-cancer screening method; type: functional
SNB-75 = assay: Growth inhibition of human SNB75 cells by NCI anti-cancer screening method; type: functional
A-375 [3] = assay: Increase in p53 protein expression in human A375 cells at 4 uM after 24 hrs by Western blot; type: functional, cell-based; summary of the method: as §1
MDA-MB-231 = assay: Growth inhibition of human MDA-MB-231 cells by NCI anti-cancer screening method; type: functional
MDA-MB-435 = assay: Growth inhibition of human MDA-MB-435 cells by NCI anti-cancer screening method; type: functional
NCI-H322M = assay: Growth inhibition of human NCI-H322M cells by NCI anti-cancer screening method; type: functional
SW-620 = assay: Growth inhibition of human SW620 cells by NCI anti-cancer screening method; type: functional
LOX IMVI = assay: Growth inhibition of human LOXIMVI cells by NCI anti-cancer screening method; type: functional
SK-MEL-2 = assay: Growth inhibition of human SK-MEL-2 cells by NCI anti-cancer screening method; type: functional
SN12C = assay: Growth inhibition of human SN12C cells by NCI anti-cancer screening method; type: functional
SF-268 = assay: Growth inhibition of human SF268 cells by NCI anti-cancer screening method; type: functional
NCI-H23 = assay: Growth inhibition of human NCI-H23 cells by NCI anti-cancer screening method; type: functional
UO-31 = assay: Growth inhibition of human UO31 cells by NCI anti-cancer screening method; type: functional
IGROV-1 = assay: Growth inhibition of human IGROV1 cells by NCI anti-cancer screening method; type: functional
NCI [4] = assay: Growth inhibition of human Hs 578T cells by NCI anti-cancer screening method; type: functional
SK-MEL-28 = assay: Growth inhibition of human SK-MEL-28 cells by NCI anti-cancer screening method; type: functional
SR = assay: Growth inhibition of human SR cells by NCI anti-cancer screening method; type: functional
SK-OV-3 = assay: Growth inhibition of human SKOV3 cells by NCI anti-cancer screening method; type: functional
MCF7 = assay: Growth inhibition of human MCF7 cells by NCI anti-cancer screening method; type: functional
OVCAR-3 = assay: Growth inhibition of human OVCAR3 cells by NCI anti-cancer screening method; type: functional

COc1cc2c(cc1OCCCCCOc1ccc(-n3c(C)nc4ccccc4c3=O)cc1)N=C[C@@H]1CCCN1C2=O
GI50 (HL-60): 180 nM
GI50 (SNB-19): 280 nM
GI50 (TK-10): 310 nM
GI50 (BT-549): 110 nM
GI50 (CCRF-CEM): 160 nM
GI50 (KM12): 170 nM
GI50 (Malme-3M): 230 nM
GI50 (EKVX): 870 nM
GI50 (CAKI-1): 190 nM
GI50 (A498): 160 nM
ΔTm (Nucleic Acid): 2.3 °C
GI50 (U-251): 160 nM
GI50 (OVCAR-8): 340 nM
GI50 (DU-145): 260 nM
inhibition (A-375 [1]): Active
GI50 (HCC 2998): 260 nM
GI50 (PC-3): 290 nM
GI50 (NCI [2]): 190 nM
GI50 (HOP-92): 350 nM
GI50 (SNB-75): 380 nM
Activity (A-375 [3]): Active
GI50 (MDA-MB-231): 170 nM
GI50 (MDA-MB-435): 160 nM
GI50 (NCI-H322M): 260 nM
GI50 (SW-620): 160 nM
GI50 (LOX IMVI): 150 nM
GI50 (SK-MEL-2): 420 nM
GI50 (SN12C): 240 nM
GI50 (SF-268): 260 nM
GI50 (NCI-H23): 230 nM
GI50 (UO-31): 360 nM
GI50 (IGROV-1): 180 nM
GI50 (NCI [4]): 160 nM
GI50 (SK-MEL-28): 200 nM
GI50 (SR): 110 nM
GI50 (SK-OV-3): 430 nM
GI50 (MCF7): 170 nM
GI50 (OVCAR-3): 200 nM
